The source made the active and inactive calls. No cut-off for these calls is given here.
Experiments:
HCC70 [1] = test: Induction of glycosaminoglycan chains priming from beta-D-xylopyranoside in human HCC70 cells using [35S]-Sulfate after 30 mins by beta counting; assay type: functional, cell-based
Method in brief: (§1)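 Confluent monolayers incubated with xylosides in low-sulfate labeling medium with 2 mM glutamine and 20 µCi/mL [35S]sulfate; xylosides diluted from 20 mM stocks in Me2SO/water 1:1. Medium collected, labeled polyanions captured on DEAE-cellulose, free primed GAG chains separated from PG on Octyl-Sepharose. Ethanol-precipitated, sized by Superose 6 gel-permeation FPLC, radioactivity counted by beta counter.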

[2] = Antiproliferative activity against human CCD-1095SK cells after 96 hrs by crystal violet staining method; assay type: cell-based; conditions: for GI50 at 96 h: CCD-1095SK cells, read-out: ED50
Method in brief: (§2)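 Normal breast fibroblasts (CCD-1095Sk) or HCC70 breast carcinoma cells seeded at 5000 cells/well, in MEM or RPMI-1640 with 10% fetal calf serum. After 24 h, switched to serum-free Ham's F-12 with insulin (10 µg/mL) and transferrin (25 µg/mL) plus increasing xyloside concentrations, 96 h total. Fixed in 1% glutaraldehyde, stained with 0.1% crystal violet, lysed in 1% Triton X-100, read at A600. ED50 taken from % of untreated growth.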

CCD-1095SK = test: Induction of glycosaminoglycan chains priming in human CCD-1095SK cells using [35S]-Sulfate after 30 mins by beta counting; assay type: functional, cell-based; method in brief: as §1
HCC70 [3] = test: Antiproliferative activity against human HCC70 cells after 96 hrs by crystal violet staining method; assay type: functional; conditions: read-out: ED50 (the source's name); method in brief: as §2
HCC70 [4] = test: Inhibition of glycosaminoglycan chains priming from beta-D-xylopyranoside in human HCC70 cells at 0.1 mM; assay type: functional
HCC70 [5] = test: Inhibition of endogenous proteoglycans production in human HCC70 cells at 0.1 mM; assay type: functional

| Compound | Activity (HCC70 [1]) | GI50 at 96 h [2] [µM] | Activity (CCD-1095SK) | EC50 (HCC70 [3]; Homo sapiens, HCC70, 96 h) [µM] | GI50 ([2]; ccd-1095sk, 96 h, read-out: ED50 (the source's name)) [µM] | EC50 (HCC70 [3]) [µM] | inhibition at 100 µM (HCC70 [4]) [%] | inhibition at 100 µM (HCC70 [5]) [%] |
| --- | --- | --- | --- | --- | --- | --- | --- | --- |
| CO[C@@H]1[C@@H](O)[C@H](Oc2ccc3ccccc3c2)OC[C@H]1O | inactive | 17 | inactive | 145 | – | – | – | – |
| O[C@H]1[C@H](Oc2ccc3ccccc3c2)OC[C@@H](O)[C@@H]1F | inactive | 72 | inactive | 94 | – | – | – | – |
| O[C@H]1[C@H](Oc2ccc3ccccc3c2)OC[C@@H](O)[C@H]1O | inactive | 182 | inactive | 178 | – | – | – | – |
| CO[C@@H]1CO[C@@H](Oc2ccc3ccccc3c2)[C@H](O)[C@H]1O | inactive | 93 | inactive | 135 | – | – | – | – |
| CO[C@H]1[C@H](Oc2ccc3ccccc3c2)OC[C@@H](O)[C@@H]1O | inactive | 55 | inactive | 127 | – | – | – | – |
| O[C@@H]1CO[C@@H](Oc2ccc3ccccc3c2)C[C@H]1O | inactive | 19 | inactive | 228 | – | – | – | – |
| O[C@@H]1CO[C@@H](Oc2ccc3ccccc3c2)[C@H](O)C1 | inactive | 79 | inactive | 179 | – | – | – | – |
| O[C@@H]1[C@@H](O)[C@H](Oc2ccc3ccccc3c2)OC[C@H]1O (stereo in doubt; 1b) | Active | – | Active | – | 243 | 91 | – | – |
| Oc1ccc2cc(O[C@@H]3OC[C@@H](O)[C@H](O)[C@H]3O)ccc2c1 | Active | – | Active | – | – | – | – | – |
| O[C@@H]1[C@@H](F)[C@H](Oc2ccc3ccccc3c2)OC[C@H]1O | inactive | 12 | inactive | 22 | – | – | – | – |
| O[C@@H]1[C@@H](O)[C@H](Oc2ccc3ccccc3c2)OC[C@@H]1O | inactive | 48 | inactive | 371 | – | – | – | – |
| O[C@@H]1[C@@H](O)[C@H](Oc2ccc3ccccc3c2)OC[C@H]1F | inactive | 32 | inactive | 37 | – | – | 23 | 33 |
| O[C@H]1[C@H](Oc2ccc3ccccc3c2)OCC[C@@H]1O | inactive | 285 | inactive | 284 | – | – | – | 24 |

Source: ChEMBL document CHEMBL1800020, “Synthesis, conformation and biology of naphthoxylosides” (Bioorg Med Chem, 2011)
